Calls of active or inactive are those of the source. No cut-off for these calls is given here.
Legend:
[1] = Cytotoxicity against human PBMC after 48 hrs by trypan blue exclusion assay; type: toxicity, cell-based; details: PBMC (peripheral blood mononuclear cells), read-out: LD50
How it was run: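 Human PBMCs came from healthy donors' venous blood by histopaque-1077 density separation. Cells were washed in RPMI 1640 with 2 mM L-glutamine and resuspended in RPMI with 10% FBS at 1x10^5 cells/ml. Trypan blue exclusion followed the procedure adapted from the microfilarial motility assay. LD50 was taken as the dose giving 50% cytotoxicity.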

[2] = Antifilarial activity against Brugia malayi microfilariae isolated from peritoneal cavity of infected Meriones unguiculatus assessed as loss of motility incubated for 48 hrs by microscopy; type: functional
How it was run: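 Jird peritoneal Mf cleaned of exudate cells by 1 h adherence at 37°C. Exposed to compound over 1–100 µM final with shaking at 37°C, 30 min, 150 rpm in 0.9% saline. Washed, plated at 100 Mf per well in RPMI, triplicate wells, then 48 h at 37°C in 5% CO2. Vehicle control 1% DMSO. Loss of motility read by microscopy; experiment repeated three times; IC50 calculated.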

[3] = Antifilarial activity against Brugia malayi microfilariae isolated from peritoneal cavity of infected Meriones unguiculatus assessed as loss of motility at 500 uM incubated for 48 hrs by microscopy; type: functional
How it was run: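 Jird peritoneal Mf washed in RPMI 1640 with gentamycin, penicillin and streptomycin, then held 1 h at 37°C on dishes to remove exudate cells. About 300 Mf in 0.9% saline exposed to compound with shaking at 37°C, 30 min, 150 rpm. 100 Mf per well, in triplicate, then 48 h at 37°C in 5% CO2 in RPMI. Stocks were 2 mM in DMSO; vehicle control 1% DMSO. Motility scored by microscopy; mean ± SEM % loss of motility.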

Brugia malayi = assay: Induction of apoptosis in Brugia malayi microfilariae isolated from peritoneal cavity of infected Meriones unguiculatus after 48 hrs by acridine orange/ethidium bromide dual staining based epifluorescence microscopy; type: functional
How it was run: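 Mf, control or treated for 48 h, washed and resuspended in cold PBS. Dye mix of 100 µg/mL AO and 100 µg/mL EB in PBS added. Viewed by epifluorescence microscopy with 480/30 nm excitation; green nuclei scored as live, orange/red as apoptotic or dead. Staurosporine was the positive control and untreated Mf the negative control.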

## O=C(/C=C/c1ccc(Cl)cc1)c1ccc(NS(=O)(=O)c2ccccc2)cc1
[1]
  CC50 at 48 h: 177 µM
[2]
  IC50: 17 µM
[3]
  Activity: 100%
Brugia malayi
  Activity: Active

## Cc1ccc(S(=O)(=O)Nc2ccc(C(=O)/C=C/c3ccc(-c4ccccc4)cc3)cc2)cc1
[3]
  Activity: 6.24%

## Cc1ccc(S(=O)(=O)Nc2ccc(C(=O)/C=C/c3ccc(C(C)C)cc3)cc2)cc1
[1]
  CC50 at 48 h: 50 µM
[2]
  IC50: 20 µM
[3]
  Activity: 100%
Brugia malayi
  Activity: Active

## O=C(/C=C/c1ccco1)c1ccc(NS(=O)(=O)c2ccccc2)cc1
[3]
  Activity: 8.11%

## Cc1ccc(S(=O)(=O)Nc2ccc(C(=O)/C=C/c3ccc(O)cc3)cc2)cc1
[1]
  CC50 at 48 h: 270 µM
[2]
  IC50: 82 µM
[3]
  Activity: 100%
Brugia malayi
  Activity: Active

## Cc1ccc(S(=O)(=O)Nc2ccc(C(=O)/C=C/c3ccc(Cl)cc3)cc2)cc1
[3]
  Activity: 1.58%

## COc1ccc(/C=C/C(=O)c2ccc(NS(C)(=O)=O)cc2)cc1
[1]
  CC50 at 48 h: 194 µM
[2]
  IC50: 60 µM
[3]
  Activity: 100%
Brugia malayi
  Activity: Active

## CN(C)c1ccc(/C=C/C(=O)c2ccc(NS(=O)(=O)c3ccccc3)cc2)cc1
[3]
  Activity: 3.75%

## O=C(/C=C/c1ccc([N+](=O)[O-])cc1)c1ccc(NS(=O)(=O)c2ccccc2)cc1
[3]
  Activity: 100%
Brugia malayi
  Activity: Active

## Cc1ccc(S(=O)(=O)Nc2ccc(C(=O)/C=C/c3cccc(Br)c3)cc2)cc1
[1]
  CC50 at 48 h: 80 µM
[2]
  IC50: 15 µM
[3]
  Activity: 100%
Brugia malayi
  Activity: Active

## O=C(/C=C/c1ccccc1Cl)c1ccc(NS(=O)(=O)c2ccccc2)cc1
[3]
  Activity: 33.3%

## Cc1ccc(S(=O)(=O)Nc2ccc(C(=O)/C=C/c3ccc(Br)cc3)cc2)cc1
[1]
  CC50 at 48 h: 220 µM
[2]
  IC50: 4.6 µM
[3]
  Activity: 100%
Brugia malayi
  Activity: Active

## O=C(/C=C/c1ccc(F)cc1)c1ccc(NS(=O)(=O)c2ccccc2)cc1
[1]
  CC50 at 48 h: 217 µM
[2]
  IC50: 4.5 µM
[3]
  Activity: 100%
Brugia malayi
  Activity: Active

## O=C(/C=C/c1ccccc1)c1ccc(NS(=O)(=O)c2ccccc2)cc1
[3]
  Activity: 4.52%

## O=C(/C=C/c1ccc(Br)s1)c1ccc(NS(=O)(=O)c2ccccc2)cc1
[3]
  Activity: 9%

## Cc1ccc(S(=O)(=O)Nc2ccc(C(=O)/C=C/c3ccccc3Br)cc2)cc1
[3]
  Activity: 3.04%

## Cc1ccc(S(=O)(=O)Nc2ccc(C(=O)/C=C/c3ccccc3)cc2)cc1
[1]
  CC50 at 48 h: 335 µM
[2]
  IC50: 9.7 µM
[3]
  Activity: 100%
Brugia malayi
  Activity: Active

## COc1ccc(/C=C/C(=O)c2ccc(NS(=O)(=O)c3ccccc3)cc2)cc1
[3]
  Activity: 1.81%

## Cc1ccc(/C=C/C(=O)c2ccc(NS(=O)(=O)c3ccccc3)cc2)cc1
[3]
  Activity: 6.34%

## Cc1ccc(/C=C/C(=O)c2ccc(NS(=O)(=O)c3ccc(C)cc3)cc2)cc1
[1]
  CC50 at 48 h: 140 µM
[2]
  IC50: 8.2 µM
[3]
  Activity: 100%
Brugia malayi
  Activity: Active

## O=C(/C=C/c1ccc(O)cc1)c1ccc(NS(=O)(=O)c2ccccc2)cc1
[3]
  Activity: 5.2%

## O=C(/C=C/c1ccccc1Br)c1ccc(NS(=O)(=O)c2ccccc2)cc1
[3]
  Activity: 13.4%

## CS(=O)(=O)Nc1ccc(C(=O)/C=C/c2ccc([N+](=O)[O-])cc2)cc1
[1]
  CC50 at 48 h: 188 µM
[2]
  IC50: 4.4 µM
[3]
  Activity: 100%
Brugia malayi
  Activity: Active

## Cc1ccc(S(=O)(=O)Nc2ccc(C(=O)/C=C/c3ccccc3Cl)cc2)cc1
[3]
  Activity: 4.1%

## CS(=O)(=O)Nc1ccc(C(=O)/C=C/c2ccccc2)cc1
[1]
  CC50 at 48 h: 134 µM
[2]
  IC50: 32 µM
[3]
  Activity: 100%
Brugia malayi
  Activity: Active

## O=C(/C=C/c1ccc(Br)cc1)c1ccc(NS(=O)(=O)c2ccccc2)cc1
[1]
  CC50 at 48 h: 265 µM
[2]
  IC50: 70 µM
[3]
  Activity: 100%
Brugia malayi
  Activity: Active

## COc1ccc(/C=C/C(=O)c2ccc(NS(=O)(=O)c3ccc(C)cc3)cc2)cc1
[3]
  Activity: 82.7%

From ChEMBL document CHEMBL3870323, “Sulfonamide chalcones: Synthesis and in vitro exploration for therapeutic potential against Brugia malayi” (Eur J Med Chem, 2016)
